Test results reported in ChEMBL document CHEMBL3272188, “Inhibitors of Bacillus subtilis DNA polymerase III. 6-(arylalkylamino)uracils and 6-anilinouracils” (J Med Chem, 1977).
pKi: −log10 of the molar value.

How the values were obtained:
[1] = Inhibition of wild-type Bacillus subtilis DNA polymerase 3-mediated dGTP truncated DNA synthesis assessed as inhibition of incorporation of [3H]TMP
How it was run: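 Pol III truncated DNA synthesis run with dGTP omitted from the reaction. The reported Ki is the inhibitor concentration giving 50% inhibition of enzyme activity.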

[2] = Inhibition of Bacillus subtilis DNA polymerase 3/azp-12 mutant-mediated dGTP truncated DNA synthesis assessed as inhibition of incorporation of [3H]TMP
[3] = system: Bacillus subtilis; test: Inhibition of wild-type Bacillus subtilis DNA polymerase 3-mediated dGTP truncated DNA synthesis assessed as inhibition of incorporation of [3H]TMP at 1 mM
How it was run: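 Single-concentration test at 1 mM inhibitor in pol III truncated DNA synthesis with dGTP omitted.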

SMILES | pKi [1] | pKi [2] | inhibition [3] [%]
Nc1ccc(CNc2cc(=O)[nH]c(=O)[nH]2)cc1 | 4.77 | 3.81 | –
CC(=O)Nc1ccc(CNc2cc(=O)[nH]c(=O)[nH]2)cc1 | 2.64 | – | –
O=c1cc(NCc2ccc([N+](=O)[O-])cc2)[nH]c(=O)[nH]1 | 5.28 | – | –
Oc1cc(NCCc2ccccc2)nc(O)n1 | 4.50 | 4.52 | –
CC(Nc1cc(=O)[nH]c(=O)[nH]1)c1ccccc1 (configuration not stated) | – | – | < 10
Oc1cc(Nc2ccc3c(c2)CCC3)nc(O)n1 | 6.40 | – | –
Oc1cc(NCCCc2ccccc2)nc(O)n1 | 2.70 | – | –
Cc1ccc(Nc2cc(O)nc(O)n2)cc1 | 4.69 | – | –
O=c1cc(NCC2CCCCC2)[nH]c(=O)[nH]1 | – | – | < 10
Oc1cc(NCc2ccccc2)nc(O)n1 | 5.64 | 5.60 | –
Cc1cccc(Nc2cc(O)nc(O)n2)c1 | 4.56 | – | –
Cc1ccc(Nc2cc(O)nc(O)n2)cc1C | 6.00 | – | –
Oc1cc(Nc2ccccc2)nc(O)n1 | – | – | < 10
Oc1cc(NCCCCc2ccccc2)nc(O)n1 | – | – | < 10
